Reference: ChEMBL document CHEMBL4270599, “Synthesis of a 3'-C-ethynyl-β-d-ribofuranose purine nucleoside library: Discovery of C7-deazapurine analogs as potent antiproliferative nucleosides” (Eur J Med Chem, 2018)

Assays:
SK-OV-3 [1] = assay: Cytotoxicity against human SKOV3 cells after 48 hrs by SRB assay; assay type: functional; settings: SK-OV-3, 48 h; for GI50: read-out: GI50; for CC50: read-out: LC50 (the source's name)
SF-539 = assay: Growth inhibition of human SF539 cells assessed as cell growth at 10^-8 M incubated for 48 hrs by sulforhodamine B assay relative to control; assay type: functional; settings: SF-539, 48 h, read-out: Activity
SK-OV-3 [2] = assay: Growth inhibition of human SKOV3 cells assessed as cell growth at 10^-7 M incubated for 48 hrs by sulforhodamine B assay relative to control; assay type: functional; settings: SK-OV-3, 48 h, read-out: Activity
COLO 205 = assay: Cytotoxicity against human COLO205 cells after 48 hrs by SRB assay; assay type: functional; settings: COLO 205, 48 h; for GI50: read-out: GI50; for CC50: read-out: LC50 (the source's name); for TGI: read-out: TGI
KM12 [3] = assay: Growth inhibition of human KM12 cells assessed as cell growth at 10^-6 M incubated for 48 hrs by sulforhodamine B assay relative to control; assay type: functional; settings: KM12, 48 h, read-out: Activity
SF-268 = assay: Growth inhibition of human SF268 cells assessed as cell growth at 10^-5 M incubated for 48 hrs by sulforhodamine B assay relative to control; assay type: functional; settings: SF-268, 48 h, read-out: Activity
MDA-MB-435 = assay: Growth inhibition of human MDA-MB-435 cells assessed as cell growth at 10^-7 M incubated for 48 hrs by sulforhodamine B assay relative to control; assay type: functional; settings: MDA-MB-435, 48 h, read-out: Activity
CCRF-CEM [4] = assay: Cytotoxicity against human CCRF-CEM cells after 48 hrs by SRB assay; assay type: functional; settings: for GI50: read-out: GI50
MDA-MB-231 = assay: Cytotoxicity against human MDA-MB-231 cells after 48 hrs by SRB assay; assay type: functional; settings: MDA-MB-231, 48 h; for GI50: read-out: GI50; for CC50: read-out: LC50 (the source's name)
HCT-116 = assay: Growth inhibition of human HCT116 cells assessed as cell growth at 10^-5 M incubated for 48 hrs by sulforhodamine B assay relative to control; assay type: functional; settings: HCT-116, 48 h, read-out: Activity
Hs-578T [5] = assay: Cytotoxicity against human Hs 578T cells after 48 hrs by SRB assay; assay type: functional; settings: for GI50: read-out: GI50; for TGI: read-out: TGI
NCI-H322M = assay: Growth inhibition of human NCI-H322M cells assessed as cell growth at 10^-6 M incubated for 48 hrs by sulforhodamine B assay relative to control; assay type: functional; settings: read-out: Activity
Malme-3M [6] = assay: Growth inhibition of human MALME-3M cells assessed as cell growth at 10^-7 M incubated for 48 hrs by sulforhodamine B assay relative to control; assay type: functional; settings: read-out: Activity
[7] = Antiproliferative activity against HMVEC-d cells after 4 days by Coulter counter method; assay type: cell-based; settings: Homo sapiens, 96 h
Procedure, shortened: (§1)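 Primary HUVEC, primary HMVEC-d and the HMEC-1 line seeded at 20,000 cells/well in gelatin-coated plates in EC growth medium (EGM2). After overnight incubation, 5-fold compound dilutions added. Cells proliferated four days with compound, then trypsinized and counted by Coulter counter to derive IC₅₀.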

786-0 = assay: Growth inhibition of human 786-0 cells assessed as cell growth at 10^-8 M incubated for 48 hrs by sulforhodamine B assay relative to control; assay type: functional; settings: 786-0, 48 h, read-out: Activity
CCRF-CEM [8] = assay: Growth inhibition of human CCRF-CEM cells assessed as cell growth at 10^-5 M incubated for 48 hrs by sulforhodamine B assay relative to control; assay type: functional; settings: read-out: Activity
NCI-H460 = assay: Cytotoxicity against human NCI-H460 cells after 48 hrs by SRB assay; assay type: functional; settings: NCI-H460, 48 h; for GI50: read-out: GI50; for CC50: read-out: LC50 (the source's name); for TGI: read-out: TGI
HMEC-1 = assay: Antiproliferative activity against HMEC1 cells after 4 days by Coulter counter method; assay type: cell-based; settings: Homo sapiens, HMEC-1, 96 h; procedure, shortened: as §1
PC-3 = assay: Growth inhibition of human PC3 cells assessed as cell growth at 10^-4 M incubated for 48 hrs by sulforhodamine B assay relative to control; assay type: functional; settings: PC-3, 48 h, read-out: Activity
Hs-578T [9] = assay: Growth inhibition of human Hs 578T cells assessed as cell growth at 10^-8 M incubated for 48 hrs by sulforhodamine B assay relative to control; assay type: functional; settings: read-out: Activity
KM12 [10] = assay: Growth inhibition of human KM12 cells assessed as cell growth at 10^-7 M incubated for 48 hrs by sulforhodamine B assay relative to control; assay type: functional; settings: KM12, 48 h, read-out: Activity
SK-MEL-28 = assay: Growth inhibition of human SK-MEL-28 cells assessed as cell growth at 10^-7 M incubated for 48 hrs by sulforhodamine B assay relative to control; assay type: functional; settings: SK-MEL-28, 48 h, read-out: Activity
OVCAR-5 [11] = assay: Growth inhibition of human OVCAR5 cells assessed as cell growth at 10^-7 M incubated for 48 hrs by sulforhodamine B assay relative to control; assay type: functional; settings: OVCAR-5, 48 h, read-out: Activity
OVCAR-5 [12] = assay: Growth inhibition of human OVCAR5 cells assessed as cell growth at 10^-5 M incubated for 48 hrs by sulforhodamine B assay relative to control; assay type: functional; settings: OVCAR-5, 48 h, read-out: Activity
KM12 [13] = assay: Growth inhibition of human KM12 cells assessed as cell growth at 10^-4 M incubated for 48 hrs by sulforhodamine B assay relative to control; assay type: functional; settings: KM12, 48 h, read-out: Activity
LOX IMVI = assay: Growth inhibition of human LOXIMVI cells assessed as cell growth at 10^-7 M incubated for 48 hrs by sulforhodamine B assay relative to control; assay type: functional; settings: read-out: Activity
K562 = assay: Growth inhibition of human K562 cells assessed as cell growth at 10^-4 M incubated for 48 hrs by sulforhodamine B assay relative to control; assay type: functional; settings: K562, 48 h, read-out: Activity
Malme-3M [14] = assay: Growth inhibition of human MALME-3M cells assessed as cell growth at 10^-8 M incubated for 48 hrs by sulforhodamine B assay relative to control; assay type: functional; settings: read-out: Activity
MCF7 [15] = assay: Growth inhibition of human MCF7 cells assessed as cell growth at 10^-5 M incubated for 48 hrs by sulforhodamine B assay relative to control; assay type: functional; settings: MCF7, 48 h, read-out: Activity
HL-60(TB) [16] = assay: Growth inhibition of human HL-60(TB) cells assessed as cell growth at 10^-6 M incubated for 48 hrs by sulforhodamine B assay relative to control; assay type: functional; settings: HL-60, 48 h, read-out: Activity
HL-60(TB) [17] = assay: Growth inhibition of human HL-60(TB) cells assessed as cell growth at 10^-7 M incubated for 48 hrs by sulforhodamine B assay relative to control; assay type: functional; settings: HL-60, 48 h, read-out: Activity
MCF7 [18] = assay: Growth inhibition of human MCF7 cells assessed as cell growth at 10^-4 M incubated for 48 hrs by sulforhodamine B assay relative to control; assay type: functional; settings: MCF7, 48 h, read-out: Activity
A498 = assay: Growth inhibition of human A498 cells assessed as cell growth at 10^-6 M incubated for 48 hrs by sulforhodamine B assay relative to control; assay type: functional; settings: A498, 48 h, read-out: Activity
[19] = read-out: LC50 (the source's name)
[20] = read-out: pLC50 (the source's name) (converted)

C#C[C@@]1(O)[C@@H](CO)O[C@@H](n2cc(Br)c3c(N)ncnc32)[C@@H]1O
GI50 (SK-OV-3 [1]): 44.1 to 153 nM
CC50 (SK-OV-3 [1]): > 100000 nM
TGI (SK-OV-3 [1]; read-out: TGI): 439 nM
TGI (SK-OV-3 [1]; read-out: pTGI (converted)): 437 nM
growth at 0.01 µM (SF-539): 91 to 93%
growth at 0.1 µM (SK-OV-3 [2]): 28 to 62%
GI50 (COLO 205): 43.6 to 182 nM
CC50 (COLO 205): 8040 to 100000 nM
TGI (COLO 205): 235 to 903 nM
growth at 1 µM (KM12 [3]): 21 to 26%
growth at 10 µM (SF-268): 7 to 11%
growth at 0.1 µM (MDA-MB-435): 51 to 70%
GI50 (CCRF-CEM [4]): 140 to 285 nM
CC50 (CCRF-CEM [4]; [19]): > 100000 nM
TGI (CCRF-CEM [4]; read-out: TGI): > 100000 nM
TGI (CCRF-CEM [4]; read-out: pTGI): > 100000 nM
GI50 (MDA-MB-231): 56 to 215 nM
CC50 (MDA-MB-231): > 100000 nM
TGI (MDA-MB-231; read-out: TGI): > 100000 nM
TGI (MDA-MB-231; read-out: pTGI (converted)): > 100000 nM
growth at 10 µM (HCT-116): 3 to 5%
GI50 (Hs-578T [5]): 307 to 1350 nM
TGI (Hs-578T [5]): 52400 to 100000 nM
CC50 (Hs-578T [5]; [20]): > 100000 nM
growth at 1 µM (NCI-H322M): 26 to 33%
growth at 0.1 µM (Malme-3M [6]): 77 to 79%
IC50 [7]: 1.9 nM
growth at 0.01 µM (786-0): 86 to 91%
growth at 10 µM (CCRF-CEM [8]): 3 to 5%
GI50 (NCI-H460): 17.1 to 50 nM
CC50 (NCI-H460): > 100000 nM
TGI (NCI-H460): 1540 to 5270 nM
IC50 (HMEC-1): 4.5 nM
growth at 100 µM (PC-3): -5%
growth at 0.01 µM (Hs-578T [9]): 90 to 96%
growth at 0.1 µM (KM12 [10]): 49 to 53%
growth at 0.1 µM (SK-MEL-28): 77 to 94%
growth at 0.1 µM (OVCAR-5 [11]): 62 to 97%
growth at 10 µM (OVCAR-5 [12]): 11 to 12%
growth at 100 µM (KM12 [13]): 2 to 10%
growth at 0.1 µM (LOX IMVI): 20 to 52%
growth at 100 µM (K562): 7%
growth at 0.01 µM (Malme-3M [14]): 100 to 102%

C#C[C@@]1(O)[C@@H](CO)O[C@@H](n2cc(I)c3c(N)ncnc32)[C@@H]1O
GI50 (SK-OV-3 [1]): 19.4 to 60.4 nM
CC50 (SK-OV-3 [1]): > 100000 nM
TGI (SK-OV-3 [1]; read-out: TGI): 469 to 1130 nM
growth at 10 µM (MCF7 [15]): 1 to 5%
growth at 0.01 µM (SF-539): 89 to 102%
growth at 0.1 µM (SK-OV-3 [2]): 26 to 40%
GI50 (COLO 205): 44.8 to 170 nM
CC50 (COLO 205): 4780 to 6740 nM
TGI (COLO 205): 393 to 1270 nM
growth at 1 µM (HL-60(TB) [16]): -38%
growth at 1 µM (KM12 [3]): 25 to 27%
growth at 10 µM (SF-268): 7%
growth at 0.1 µM (MDA-MB-435): 66 to 73%
GI50 (CCRF-CEM [4]): 249 to 295 nM
TGI (CCRF-CEM [4]; read-out: TGI): > 100000 nM
CC50 (CCRF-CEM [4]; [20]): > 100000 nM
TGI (CCRF-CEM [4]; read-out: pTGI): > 100000 nM
growth at 0.1 µM (HL-60(TB) [17]): 16 to 43%
growth at 100 µM (MCF7 [18]): 1 to 3%
GI50 (MDA-MB-231): 168 to 204 nM
CC50 (MDA-MB-231): > 100000 nM
TGI (MDA-MB-231; read-out: TGI): > 100000 nM
TGI (MDA-MB-231; read-out: pTGI (converted)): > 100000 nM
growth at 10 µM (HCT-116): 3%
GI50 (Hs-578T [5]): 550 to 1120 nM
CC50 (Hs-578T [5]; [19]): > 100000 nM
TGI (Hs-578T [5]): 7120 to 8620 nM
growth at 1 µM (NCI-H322M): 37 to 44%
growth at 0.1 µM (Malme-3M [6]): 78 to 99%
IC50 [7]: < 1.28 nM
growth at 0.01 µM (786-0): 87 to 98%
growth at 10 µM (CCRF-CEM [8]): 5 to 6%
GI50 (NCI-H460): 58.4 to 137 nM
CC50 (NCI-H460): 75400 to 100000 nM
TGI (NCI-H460): 1670 to 2180 nM
IC50 (HMEC-1): 18 nM
growth at 1 µM (A498): 1 to 29%
growth at 0.01 µM (Hs-578T [9]): 78 to 87%
growth at 0.1 µM (KM12 [10]): 49 to 50%
growth at 0.1 µM (SK-MEL-28): 86 to 88%
growth at 0.1 µM (OVCAR-5 [11]): 67 to 75%
growth at 10 µM (OVCAR-5 [12]): 2 to 6%
growth at 100 µM (KM12 [13]): 3 to 9%
growth at 0.1 µM (LOX IMVI): 27 to 46%
growth at 100 µM (K562): 7 to 8%
growth at 0.01 µM (Malme-3M [14]): 85 to 98%
